ChEMBL document CHEMBL4665690, “Proversilins A-E, Drimane-Type Sesquiterpenoids from the Endophytic Aspergillus versicolor” (J Nat Prod, 2020)

Legend:
Format in all cases: functional, cell-based
SMMC-7721 = test: Cytotoxicity against human SMMC-7721 cells assessed as reduction in cell viability after 48 hrs by MTT assay; conditions: SMMC-7721, 48 h
Method in brief: (§1)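 Cells exposed 48 h to compounds at 0.0625 to 40 μM, with cisplatin and paclitaxel as positive controls. Survival read by MTT, absorbance at 570 nm. Data are means of three replicates. IC50 derived from a standard dose–response curve fit.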

MCF7 = test: Cytotoxicity against human MCF7 cells assessed as reduction in cell viability after 48 hrs by MTT assay; conditions: MCF7, 48 h; method in brief: as §1
NCM460 = test: Cytotoxicity against human NCM460 cells assessed as reduction in cell viability after 48 hrs by MTT assay; conditions: NCM460, 48 h; method in brief: as §1
A549 = test: Cytotoxicity against human A549 cells assessed as reduction in cell viability after 48 hrs by MTT assay; conditions: A549, 48 h; method in brief: as §1
SW480 = test: Cytotoxicity against human SW480 cells assessed as reduction in cell viability after 48 hrs by MTT assay; conditions: SW480, 48 h; method in brief: as §1
HL-60 = test: Cytotoxicity against human HL-60 cells assessed as reduction in cell viability after 48 hrs by MTT assay; conditions: HL-60, 48 h; method in brief: as §1

Structure (SMILES): C[C@]1(CO)CCC[C@]2(C)C3=C(CC[C@@H]12)C(=O)OC3
- IC50 (SMMC-7721): > 40 µM
- IC50 (MCF7): > 40 µM
- IC50 (NCM460): > 40 µM
- IC50 (A549): > 40 µM
- IC50 (SW480): > 40 µM
- IC50 (HL-60): > 40 µM

Structure (SMILES): CC(=O)N[C@H](CC(=O)O[C@@H]1CC(C)(C)[C@@H]2CCC3=C(COC3=O)[C@@]2(C)C1)c1ccccc1
- IC50 (SMMC-7721): 12.6 µM
- IC50 (MCF7): 11.8 µM
- IC50 (NCM460): > 40 µM
- IC50 (A549): 15 µM
- IC50 (SW480): 12.4 µM
- IC50 (HL-60): 7.3 µM

Structure (SMILES): CC(=O)N[C@H](CC(=O)OC[C@@]1(C)CCC[C@]2(C)C3=C(CC[C@@H]12)C(=O)OC3)c1ccccc1
- IC50 (SMMC-7721): > 40 µM
- IC50 (MCF7): > 40 µM
- IC50 (NCM460): > 40 µM
- IC50 (A549): > 40 µM
- IC50 (SW480): > 40 µM
- IC50 (HL-60): > 40 µM

Structure (SMILES): CC(=O)N[C@H](CC(=O)O[C@@H]1C[C@](C)(CO)[C@@H]2CCC3=C(COC3=O)[C@@]2(C)C1)c1ccccc1
- IC50 (SMMC-7721): > 40 µM
- IC50 (MCF7): > 40 µM
- IC50 (NCM460): > 40 µM
- IC50 (A549): > 40 µM
- IC50 (SW480): > 40 µM
- IC50 (HL-60): > 40 µM

Structure (SMILES): CC(=O)N[C@H](CC(=O)O[C@@H]1C[C@](C)(C=O)[C@@H]2CCC3=C(COC3=O)[C@@]2(C)C1)c1ccccc1
- IC50 (SMMC-7721): 19.4 µM
- IC50 (MCF7): 18.3 µM
- IC50 (NCM460): > 40 µM
- IC50 (A549): 28.4 µM
- IC50 (SW480): 16.4 µM
- IC50 (HL-60): 9.9 µM

Structure (SMILES): CC(=O)O[C@H]1C(=O)[C@@]2(C)[C@H]([C@H](OC(=O)c3ccccc3)[C@]3(O)C[C@H](OC(=O)[C@H](O)[C@@H](NC(=O)c4ccccc4)c4ccccc4)C(C)=C1C3(C)C)[C@]1(OC(C)=O)CO[C@@H]1C[C@@H]2O [PACLITAXEL]
- IC50 (SMMC-7721): < 0.008 µM
- IC50 (MCF7): < 0.008 µM
- IC50 (NCM460): < 0.008 µM
- IC50 (A549): < 0.008 µM
- IC50 (SW480): < 0.008 µM
- IC50 (HL-60): < 0.008 µM
